≈ marks a conversion by molar mass, not a printed value.
Assays:
Type in all cases: functional
Candida albicans = test: Antifungal activity against Candida albicans ATCC 10213
How it was run: (§1)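 CLSI M27-A3 broth microdilution in RPMI-1640 buffered to pH 7.0 with MOPS. Inoculum 1-5 × 10^3 CFU/mL. Compound twofold dilutions from 250 to 0.24 µg/ml, final DMSO <1%. Incubated at 35 °C in a moist, dark chamber and read at 48 h. MIC is the lowest concentration giving total growth inhibition. For MFC, 5 µL from clear wells was plated in duplicate on SDA; MFC is the lowest concentration with no growth.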

Candida tropicalis = test: Antifungal activity against Candida tropicalis C 131 2000; how it was run: as §1
Saccharomyces cerevisiae = test: Antifungal activity against Saccharomyces cerevisiae ATCC 9763; how it was run: as §1
Cryptococcus neoformans = test: Antifungal activity against Cryptococcus neoformans ATCC 32264; how it was run: as §1
Aspergillus fumigatus = test: Antifungal activity against Aspergillus fumigatus ATCC 26934
How it was run: (§2)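 Broth microdilution per CLSI M38-A2 in RPMI-1640 with MOPS at pH 7.0. Inoculum 1-5 × 10^3 CFU/mL, with twofold compound dilutions spanning 250-0.24 µg/ml (final DMSO <1%). Plates incubated at 35 °C, moist and dark, and read when the control fungus had grown. MIC is total growth inhibition. MFC comes from subculturing clear wells in duplicate onto SDA.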

Aspergillus flavus = test: Antifungal activity against Aspergillus flavus ATCC 9170; how it was run: as §2
Aspergillus niger = test: Antifungal activity against Aspergillus niger ATCC 9029; how it was run: as §2
Nannizzia gypsea = test: Antifungal activity against Microsporum gypseum C 115 2000
How it was run: (§3)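 Dermatophytes tested by CLSI M38-A2 microdilution in MOPS-buffered RPMI-1640 at pH 7.0. Inoculum 1-5 × 10^3 CFU/mL; compounds 250 to 0.24 µg/ml in twofold steps, final DMSO <1%. Incubated at 28 °C in a moist, dark chamber and read according to control growth. MIC is the lowest concentration with complete inhibition. MFC is the lowest concentration with no growth after duplicate subculture on SDA.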

Trichophyton rubrum = test: Antifungal activity against Trichophyton rubrum C 113 2000; how it was run: as §3
[1] = tested on: Trichophyton mentagrophytes; test: Antifungal activity against Trichophyton mentagrophytes ATCC 9972; how it was run: as §3

SMILES	MFC (Candida albicans)	MIC (Candida albicans)	MFC (Candida tropicalis)	MIC (Candida tropicalis)	MFC (Saccharomyces cerevisiae)	MIC (Saccharomyces cerevisiae)	MFC (Cryptococcus neoformans)	MIC (Cryptococcus neoformans)	MFC (Aspergillus fumigatus)	MIC (Aspergillus fumigatus)	MFC (Aspergillus flavus)	MIC (Aspergillus flavus)	MFC (Aspergillus niger)	MIC (Aspergillus niger)	MFC (Nannizzia gypsea)	MIC (Nannizzia gypsea)	MFC (Trichophyton rubrum)	MIC (Trichophyton rubrum)	MFC [1]	MIC [1]
CC1=C(C)C(=O)N(c2ccccc2)C1=O	> 250 µg/mL	> 250 µg/mL	> 250 µg/mL	> 250 µg/mL	> 250 µg/mL	> 250 µg/mL	250 µg/mL (≈ 1240 µM)	125 µg/mL (≈ 621 µM)	> 250 µg/mL	> 250 µg/mL	> 250 µg/mL	> 250 µg/mL	> 250 µg/mL	> 250 µg/mL	> 250 µg/mL	250 µg/mL (≈ 1240 µM)	125 µg/mL (≈ 621 µM)	62.5 µg/mL (≈ 311 µM)	250 µg/mL (≈ 1240 µM)	125 µg/mL (≈ 621 µM)
CC1=C(C)C(=O)N(Cc2ccccc2)C1=O	> 250 µg/mL	125 µg/mL (≈ 581 µM)	> 250 µg/mL	125 µg/mL (≈ 581 µM)	> 250 µg/mL	250 µg/mL (≈ 1160 µM)	250 µg/mL (≈ 1160 µM)	125 µg/mL (≈ 581 µM)	> 250 µg/mL	> 250 µg/mL	> 250 µg/mL	> 250 µg/mL	> 250 µg/mL	> 250 µg/mL	250 µg/mL (≈ 1160 µM)	125 µg/mL (≈ 581 µM)	125 µg/mL (≈ 581 µM)	62.5 µg/mL (≈ 290 µM)	250 µg/mL (≈ 1160 µM)	125 µg/mL (≈ 581 µM)
O=C1C=CC(O)N1c1ccccc1 (stereo not given)	> 250 µg/mL	> 250 µg/mL	> 250 µg/mL	> 250 µg/mL	> 250 µg/mL	> 250 µg/mL	> 250 µg/mL	250 µg/mL (≈ 1430 µM)	> 250 µg/mL	> 250 µg/mL	> 250 µg/mL	> 250 µg/mL	> 250 µg/mL	> 250 µg/mL	> 250 µg/mL	> 250 µg/mL	> 250 µg/mL	> 250 µg/mL	> 250 µg/mL	> 250 µg/mL
O=C1C=CC(O)N1CCCc1ccccc1 (stereo not given)	> 250 µg/mL	62.5 µg/mL (≈ 288 µM)	250 µg/mL (≈ 1150 µM)	125 µg/mL (≈ 575 µM)	125 µg/mL (≈ 575 µM)	62.5 µg/mL (≈ 288 µM)	> 250 µg/mL	62.5 µg/mL (≈ 288 µM)	250 µg/mL (≈ 1150 µM)	125 µg/mL (≈ 575 µM)	> 250 µg/mL	250 µg/mL (≈ 1150 µM)	> 250 µg/mL	> 250 µg/mL	125 µg/mL (≈ 575 µM)	62.5 µg/mL (≈ 288 µM)	250 µg/mL (≈ 1150 µM)	62.5 µg/mL (≈ 288 µM)	62.5 µg/mL (≈ 288 µM)	31.2 µg/mL (≈ 144 µM)
CC1=C(C)C(=O)N(CCCCc2ccccc2)C1=O	> 250 µg/mL	> 250 µg/mL	> 250 µg/mL	> 250 µg/mL	> 250 µg/mL	> 250 µg/mL	> 250 µg/mL	> 250 µg/mL	> 250 µg/mL	> 250 µg/mL	> 250 µg/mL	> 250 µg/mL	> 250 µg/mL	> 250 µg/mL	> 250 µg/mL	250 µg/mL (≈ 972 µM)	250 µg/mL (≈ 972 µM)	125 µg/mL (≈ 486 µM)	> 250 µg/mL	125 µg/mL (≈ 486 µM)
O=C1CCC(=O)N1Cc1ccccc1	> 250 µg/mL	> 250 µg/mL	> 250 µg/mL	> 250 µg/mL	> 250 µg/mL	> 250 µg/mL	> 250 µg/mL	> 250 µg/mL	> 250 µg/mL	> 250 µg/mL	> 250 µg/mL	> 250 µg/mL	> 250 µg/mL	> 250 µg/mL	> 250 µg/mL	> 250 µg/mL	> 250 µg/mL	> 250 µg/mL	> 250 µg/mL	> 250 µg/mL
O=C1C(c2ccccc2)=C(c2ccccc2)C(=O)N1CCCc1ccccc1	> 250 µg/mL	> 250 µg/mL	> 250 µg/mL	> 250 µg/mL	> 250 µg/mL	> 250 µg/mL	> 250 µg/mL	> 250 µg/mL	> 250 µg/mL	> 250 µg/mL	> 250 µg/mL	> 250 µg/mL	> 250 µg/mL	> 250 µg/mL	> 250 µg/mL	> 250 µg/mL	> 250 µg/mL	> 250 µg/mL	> 250 µg/mL	> 250 µg/mL

— ChEMBL document CHEMBL1772954, “Antifungal, cytotoxic and SAR studies of a series of N-alkyl, N-aryl and N-alkylphenyl-1,4-pyrrolediones and related compounds” (Bioorg Med Chem, 2011)
